Experimental data reported in ChEMBL document CHEMBL5058577, “EUbOPEN Chemogenomics Library 2 (Multiplex)” (2022).

Test system: Fibroblast
Test: Multiplex assay against human fibroblast
Assay type: toxicity, cell-based
In short: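 Tubulin, mitochondrial-mass and membrane-permeability phenotypes are per cents of healthy-nucleus cells. Cells were gated by CellPathfinder machine learning into Hoechst high-intensity objects or normal cells, normal cells into healthy, pyknosed or fragmented nuclei, and pyknosed cells into mitotic or apoptotic. Before that, live cells stained at seeding with Hoechst33342, BioTracker Green Microtubule Cytoskeleton Dye, MitoTracker Red and Annexin V Alexa Fluor 680 were imaged on a CQ1 microscope at 37°C and 5% CO2 after compound addition.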

[1] = 12 h, 1 µM, compound concentration 1 uM, replicate 1
[2] = 12 h, 1 µM, compound concentration 1 uM, replicate 2
[3] = 12 h, 10 µM, compound concentration 10 uM, replicate 1
[4] = 12 h, 10 µM, compound concentration 10 uM, replicate 2
[5] = 24 h, 1 µM, compound concentration 1 uM, replicate 1
[6] = 24 h, 1 µM, compound concentration 1 uM, replicate 2
[7] = 24 h, 10 µM, compound concentration 10 uM, replicate 1
[8] = 24 h, 10 µM, compound concentration 10 uM, replicate 2
[9] = 48 h, 1 µM, compound concentration 1 uM, replicate 1
[10] = 48 h, 1 µM, compound concentration 1 uM, replicate 2
[11] = 48 h, 10 µM, compound concentration 10 uM, replicate 1
[12] = 48 h, 10 µM, compound concentration 10 uM, replicate 2

## CC(C)(C)c1cc(NC(=O)Nc2ccc(-c3cn4c(n3)sc3cc(OCCN5CCOCC5)ccc34)cc2)no1 [QUIZARTINIB]
[1]
  Population Apoptotic (%): 42%
  Population Fragmented Nuclei (%): 16%
  Population Healthy Nuclei (%): 65%
  Population Hoechst High Intensity Objects (%): 2%
  Population Membrane Permeable-Phenotype (%): 0%
  Population Mitochondria Different-Phenotype (%): 7%
  Population Mitotic Cells (%): 57%
  Population Normal (%): 97%
  Population Pyknosed Nuclei (%): 17%
  Population Tubulin-Different-Phenotype (%): 31%
  Total Cell Count: 150
[2]
  Population Apoptotic (%): 41%
  Population Fragmented Nuclei (%): 24%
  Population Healthy Nuclei (%): 52%
  Population Membrane Permeable-Phenotype (%): 1%
  Population Mitochondria Different-Phenotype (%): 5%
  Population Mitotic Cells (%): 58%
  Population Pyknosed Nuclei (%): 23%
  Population Tubulin-Different-Phenotype (%): 41%
  Total Cell Count: 137
[3]
  Population Apoptotic (%): 43%
  Population Fragmented Nuclei (%): 34%
  Population Healthy Nuclei (%): 56%
  Population Hoechst High Intensity Objects (%): 3%
  Population Membrane Permeable-Phenotype (%): 0%
  Population Mitochondria Different-Phenotype (%): 10%
  Population Mitotic Cells (%): 56%
  Population Normal (%): 96%
  Population Pyknosed Nuclei (%): 8%
  Population Tubulin-Different-Phenotype (%): 75%
  Total Cell Count: 190
[4]
  Population Apoptotic (%): 48%
  Population Fragmented Nuclei (%): 35%
  Population Healthy Nuclei (%): 45%
  Population Hoechst High Intensity Objects (%): 5%
  Population Membrane Permeable-Phenotype (%): 5%
  Population Mitochondria Different-Phenotype (%): 5%
  Population Mitotic Cells (%): 51%
  Population Normal (%): 94%
  Population Pyknosed Nuclei (%): 18%
  Population Tubulin-Different-Phenotype (%): 70%
  Total Cell Count: 162
[5]
  Population Apoptotic (%): 58%
  Population Fragmented Nuclei (%): 14%
  Population Healthy Nuclei (%): 72%
  Population Hoechst High Intensity Objects (%): 1%
  Population Membrane Permeable-Phenotype (%): 0%
  Population Mitochondria Different-Phenotype (%): 6%
  Population Mitotic Cells (%): 41%
  Population Normal (%): 98%
  Population Pyknosed Nuclei (%): 12%
  Population Tubulin-Different-Phenotype (%): 32%
  Total Cell Count: 137
[6]
  Population Apoptotic (%): 42%
  Population Fragmented Nuclei (%): 25%
  Population Healthy Nuclei (%): 61%
  Population Hoechst High Intensity Objects (%): 3%
  Population Membrane Permeable-Phenotype (%): 2%
  Population Mitotic Cells (%): 57%
  Population Normal (%): 96%
  Population Pyknosed Nuclei (%): 13%
  Population Tubulin-Different-Phenotype (%): 44%
  Total Cell Count: 152
[7]
  Population Apoptotic (%): 75%
  Population Fragmented Nuclei (%): 33%
  Population Healthy Nuclei (%): 57%
  Population Hoechst High Intensity Objects (%): 1%
  Population Membrane Permeable-Phenotype (%): 0%
  Population Mitochondria Different-Phenotype (%): 21%
  Population Mitotic Cells (%): 25%
  Population Normal (%): 98%
  Population Pyknosed Nuclei (%): 8%
  Population Tubulin-Different-Phenotype (%): 71%
  Total Cell Count: 190
[8]
  Population Apoptotic (%): 39%
  Population Fragmented Nuclei (%): 40%
  Population Healthy Nuclei (%): 46%
  Population Hoechst High Intensity Objects (%): 4%
  Population Membrane Permeable-Phenotype (%): 1%
  Population Mitochondria Different-Phenotype (%): 10%
  Population Mitotic Cells (%): 60%
  Population Normal (%): 95%
  Population Pyknosed Nuclei (%): 13%
  Population Tubulin-Different-Phenotype (%): 70%
  Total Cell Count: 179
[9]
  Population Apoptotic (%): 75%
  Population Fragmented Nuclei (%): 19%
  Population Healthy Nuclei (%): 71%
  Population Hoechst High Intensity Objects (%): 8%
  Population Membrane Permeable-Phenotype (%): 0%
  Population Mitochondria Different-Phenotype (%): 5%
  Population Mitotic Cells (%): 25%
  Population Normal (%): 91%
  Population Pyknosed Nuclei (%): 9%
  Population Tubulin-Different-Phenotype (%): 38%
  Total Cell Count: 145
[10]
  Population Apoptotic (%): 42%
  Population Fragmented Nuclei (%): 30%
  Population Healthy Nuclei (%): 60%
  Population Hoechst High Intensity Objects (%): 3%
  Population Membrane Permeable-Phenotype (%): 1%
  Population Mitochondria Different-Phenotype (%): 8%
  Population Mitotic Cells (%): 57%
  Population Normal (%): 96%
  Population Tubulin-Different-Phenotype (%): 34%
  Total Cell Count: 158
[11]
  Population Apoptotic (%): 79%
  Population Fragmented Nuclei (%): 30%
  Population Healthy Nuclei (%): 56%
  Population Hoechst High Intensity Objects (%): 7%
  Population Membrane Permeable-Phenotype (%): 0%
  Population Mitochondria Different-Phenotype (%): 25%
  Population Mitotic Cells (%): 20%
  Population Normal (%): 92%
  Population Pyknosed Nuclei (%): 13%
  Population Tubulin-Different-Phenotype (%): 74%
  Total Cell Count: 195
[12]
  Population Apoptotic (%): 60%
  Population Fragmented Nuclei (%): 44%
  Population Healthy Nuclei (%): 50%
  Population Hoechst High Intensity Objects (%): 3%
  Population Membrane Permeable-Phenotype (%): 2%
  Population Mitochondria Different-Phenotype (%): 6%
  Population Mitotic Cells (%): 40%
  Population Normal (%): 96%
  Population Pyknosed Nuclei (%): 5%
  Population Tubulin-Different-Phenotype (%): 59%
